Converted amounts (≈) assume the structure as drawn.
Columns and labels:
BSC-1 = experiment: The compound was tested for its antiviral activity against HSV-1 (KOS) virus in BS-C-1A cell line; assay type: functional, Cercopithecidae; conditions: Chlorocebus aethiops
Method in brief: (§1)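 Virus-induced cytopathogenicity in cell culture, scored microscopically. The value is the minimum concentration that cuts viral cytopathogenicity by 50%. Normal cell morphology was also checked microscopically at up to 400 μg/mL.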

E6SM [1] = experiment: The compound was tested for its antiviral activity against HSV-1 (KOS) virus in E6SM cell line; assay type: functional; conditions: Homo sapiens; method in brief: as §1
E6SM [2] = experiment: The concentration required to reduce the cytopathogenicity of HSV-1 (KOS) in E6SM cell culture by 50% in presence of 100 ug/mL dThd; assay type: functional; conditions: Homo sapiens
Method in brief: (§2)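 E6SM cells infected with HSV-1 (KOS), with dThd added to the culture medium at the stated concentration. The value is the minimum concentration that reduces viral cytopathogenicity by 50%.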

E6SM [3] = experiment: The concentration required to reduce the cytopathogenicity of HSV-1 (KOS) in E6SM cell culture by 50% in presence of 100 ug/mL concentrations of 6-aminothymine; assay type: functional; conditions: Homo sapiens
Method in brief: (§3)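 E6SM cells infected with HSV-1 (KOS), with 6-aminothymine or benzylacyclouridine added to the medium at the stated concentration. The value is the minimum concentration that reduces viral cytopathogenicity by 50%.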

E6SM [4] = experiment: The compound was tested for its antiviral activity against HSV-1 (F) virus in E6SM cell culture; assay type: functional; conditions: Homo sapiens; method in brief: as §1
E6SM [5] = experiment: The concentration required to reduce the cytopathogenicity of HSV-1 (KOS) in E6SM cell culture by 50% in presence of 50 ug/mL concentrations of benzylacyclouridine; assay type: functional; conditions: Homo sapiens
Method in brief: (§4)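 E6SM cultures were infected with HSV-1 strain KOS. 6-Aminothymine or benzylacyclouridine was present in the medium together with the test compound. The value is the minimum concentration giving 50% reduction of viral cytopathogenicity, scored by the earlier-described cytopathogenicity inhibition procedure.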

E6SM [6] = experiment: The compound was tested for its antiviral activity against HSV-1 (KOS) virus in E6SM cell culture; assay type: functional; conditions: Homo sapiens; method in brief: as §1
E6SM [7] = experiment: The compound was tested for its antiviral activity against HSV-1 (McIntyre) virus in E6SM cell culture; assay type: functional; conditions: Homo sapiens; method in brief: as §1
E6SM [8] = experiment: The compound was tested for its antiviral activity against HSV-2 (196) virus in E6SM cell culture; assay type: functional; conditions: Homo sapiens; method in brief: as §1
E6SM [9] = experiment: The compound was tested for its antiviral activity against HSV-2 (Lyons) virus in E6SM cell culture; assay type: functional; conditions: Homo sapiens; method in brief: as §1
E6SM [10] = experiment: The compound was tested for its antiviral activity against TK-HSV-1 (B2006) virus in E6SM cell culture; assay type: functional; conditions: Homo sapiens; method in brief: as §1
E6SM [11] = experiment: The compound was tested for its antiviral activity against vaccinia virus in E6SM cell culture; assay type: functional; conditions: Homo sapiens; method in brief: as §1
E6SM [12] = experiment: The compound was tested for its antiviral activity against vesicular stomatitis virus in E6SM cell culture; assay type: functional; conditions: Homo sapiens; method in brief: as §1
E6SM [13] = experiment: The concentration required to reduce the cytopathogenicity of HSV-1 (KOS) in E6SM cell culture by 50% in absence of dThd; assay type: functional; conditions: Homo sapiens; method in brief: as §2
E6SM [14] = experiment: The concentration required to reduce the cytopathogenicity of HSV-1 (KOS) in E6SM cell culture by 50% in presence of 1 ug/mL dThd; assay type: functional; conditions: Homo sapiens; method in brief: as §2
E6SM [15] = experiment: The concentration required to reduce the cytopathogenicity of HSV-1 (KOS) in E6SM cell culture by 50% in presence of 10 ug/mL dThd; assay type: functional; conditions: Homo sapiens; method in brief: as §2
E6SM [16] = experiment: The concentration required to reduce the cytopathogenicity of HSV-1 (KOS) in E6SM cell culture by 50% in presence of 10 ug/mL concentrations of benzylacyclouridine; assay type: functional; conditions: Homo sapiens; method in brief: as §3
E6SM [17] = experiment: The concentration required to reduce the cytopathogenicity of HSV-1 (KOS) in E6SM cell culture by 50% in presence of 20 ug/m concentrations of 6-aminothymine; assay type: functional; conditions: Homo sapiens; method in brief: as §3
E6SM [18] = experiment: The concentration required to reduce the cytopathogenicity of HSV-1 (KOS) in E6SM cell culture by 50% in presence of 3 ug/mL dThd; assay type: functional; conditions: Homo sapiens; method in brief: as §2
E6SM [19] = experiment: The concentration required to reduce the cytopathogenicity of HSV-1 (KOS) in E6SM cell culture by 50% in presence of 30 ug/mL dThd; assay type: functional; conditions: Homo sapiens
Method in brief: (§5)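 Thymidine (dThd) was added to the E6SM culture medium alongside the test compound, and cells were infected with HSV-1 strain KOS. The endpoint is the minimum inhibitory concentration that reduces viral cytopathogenicity by 50%. The cytopathogenicity inhibition procedure follows the earlier-described method.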

E6SM [20] = experiment: The concentration required to reduce the cytopathogenicity of HSV-1 (KOS) in E6SM cell culture by 50% in presence of 300 ug/mL dThd; assay type: functional; conditions: Homo sapiens; method in brief: as §5
E6SM [21] = experiment: The concentration required to reduce the cytopathogenicity of HSV-1 (KOS) in E6SM cell culture by 50% in presence of 4 ug/m concentrations of 6-aminothymine; assay type: functional; conditions: Homo sapiens; method in brief: as §4
E6SM [22] = experiment: The concentration required to reduce the cytopathogenicity of HSV-1 (KOS) in E6SM cell culture by 50% in presence of absence of concentrations of 6-aminothymine; assay type: functional; conditions: Homo sapiens
E1 SM = experiment: The compound was tested for its antiviral activity against HSV-1 (KOS) virus in E1SM cell line; assay type: functional, Homo sapiens; method in brief: as §1
E6SM [23] = experiment: The concentration required to reduce the cytopathogenicity of HSV-1 (KOS) in E6SM cell culture by 50% in presence of absence of concentrations of benzylacyclouridine; assay type: functional; conditions: Homo sapiens
HeLa [24] = experiment: The concentration required to reduce the cytopathogenicity of HSV-1 (KOS) in HeLa cell culture by 50% in presence of 4 ug/m concentrations of 6-aminothymine; assay type: functional; conditions: Homo sapiens
HeLa [25] = experiment: The concentration required to reduce the cytopathogenicity of HSV-1 (KOS) in HeLa cell culture by 50% in presence of absence concentrations of 6-aminothymine; assay type: functional; conditions: Homo sapiens
HeLa [26] = experiment: The concentration required to reduce the cytopathogenicity of HSV-1 (KOS) in HeLa cell culture by 50% in presence of 100 ug/m concentrations of 6-aminothymine; assay type: functional; conditions: Homo sapiens
HeLa [27] = experiment: The concentration required to reduce the cytopathogenicity of HSV-1 (KOS) in HeLa cell culture by 50% in presence of 20 ug/m concentrations of 6-aminothymine; assay type: functional; conditions: Homo sapiens
HEp-2 = experiment: The compound was tested for its antiviral activity against HSV-1 (KOS) virus in HEp-2M cell line; assay type: functional; conditions: Homo sapiens; method in brief: as §1
HSF (VGS) = experiment: The compound was tested for its antiviral activity against HSV-1 (KOS) virus in HSF (VGS) cell line; assay type: functional; conditions: Homo sapiens; method in brief: as §1
M21 = experiment: The compound was tested for its antiviral activity against HSV-1 (KOS) virus in M-21 (GM137) cell line,; assay type: functional; conditions: Homo sapiens; method in brief: as §1
Mo = experiment: The compound was tested for its antiviral activity against HSV-1 (KOS) virus in MO cell line; assay type: functional; conditions: Homo sapiens; method in brief: as §1
PRK = experiment: The compound was tested for its antiviral activity against HSV-1 (KOS) virus in PRK cell line; assay type: functional; conditions: Oryctolagus cuniculus
Method in brief: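 Primary rabbit kidney cells infected with HSV-1 (KOS). The value is the minimum concentration that cuts viral cytopathogenicity by 50%. Cytotoxicity was judged as microscopically detectable alteration of cell morphology at up to 400 μg/mL.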

[28] = The concentration required to reduce the cytopathogenicity of HSV-1 (KOS) in PRK cell culture absence concentrations of 6-aminothymine; assay type: functional; conditions: Oryctolagus cuniculus
[29] = The concentration required to reduce the cytopathogenicity of HSV-1 (KOS) in PRK cell culture by 50% in presence of 100 ug/mL concentrations of 6-aminothymine; assay type: functional; conditions: Oryctolagus cuniculus
Method in brief: (§6)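 The cells were primary rabbit kidney (PRK) cultures infected with HSV-1 strain KOS, with 6-aminothymine co-present in the medium. The value is the minimum inhibitory concentration that reduces viral cytopathogenicity by 50%, using the previously described cytopathogenicity inhibition method.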

[30] = The concentration required to reduce the cytopathogenicity of HSV-1 (KOS) in PRK cell culture by 50% in presence of 20 ug/mL concentrations of 6-aminothymine; assay type: functional; conditions: Oryctolagus cuniculus; method in brief: as §6
[31] = The concentration required to reduce the cytopathogenicity of HSV-1 (KOS) in PRK cell culture by 50% in presence of 40 ug/mL concentrations of 6-aminothymine; assay type: functional; conditions: Oryctolagus cuniculus; method in brief: as §6
T-21 (LR) = experiment: The compound was tested for its antiviral activity against HSV-1 (KOS) virus in T-21 (LR) cell line; assay type: functional; conditions: Homo sapiens; method in brief: as §1
Vero = experiment: The compound was tested for its antiviral activity against HSV-1 (KOS) virus in vero cell line; assay type: functional; conditions: Chlorocebus sabaeus; method in brief: as §1
HeLa [32] = experiment: The compound was tested for its antiviral activity against HSV-1 (KOS) virus in HeLa cell line; assay type: functional; conditions: Homo sapiens; method in brief: as §1
E6SM [33] = experiment: The compound was tested for its antiviral activity against HSV-2 (G) virus in E6SM cell culture; assay type: functional; conditions: Homo sapiens; method in brief: as §1
BALB/3T3 = experiment: The compound was tested for its antiviral activity against HSV-1 (KOS) virus in BALB/3T3 cell line; conditions: Mus musculus

For `O=c1[nH]c(=O)n([C@@H]2O[C@H](CO)[C@@H](O)[C@H]2O)cc1/C=C/Br`, the MIC50 (BSC-1) was > 400 µg/mL, the MIC50 (E6SM [1]) was 4 µg/mL (≈ 11.5 µM) and the MIC50 (E6SM [2]) was > 400 µg/mL. For the same compound, the MIC50 (E6SM [3]) was 4 µg/mL, the MIC50 (E6SM [4]) was 7 µg/mL (≈ 20 µM) and the MIC50 (E6SM [5]) was 10 µg/mL. For the same compound, the MIC50 (E6SM [6]) was 4 µg/mL (≈ 11.5 µM), the MIC50 (E6SM [7]) was 2 µg/mL (≈ 5.73 µM) and the MIC50 (E6SM [8]) was > 400 µg/mL. The MIC50 (E6SM [9]) was > 400 µg/mL, the MIC50 (E6SM [10]) was > 200 µg/mL and the MIC50 (E6SM [11]) was > 400 µg/mL. The MIC50 (E6SM [12]) was > 400 µg/mL, the MIC50 (E6SM [13]) was 7 µg/mL (≈ 20 µM) and the MIC50 (E6SM [14]) was 7 µg/mL. The MIC50 (E6SM [15]) was 70 µg/mL, the MIC50 (E6SM [16]) was 4 µg/mL and the MIC50 (E6SM [17]) was 3 µg/mL. The MIC50 (E6SM [18]) was 4 µg/mL, the MIC50 (E6SM [19]) was > 400 µg/mL and the MIC50 (E6SM [20]) was > 400 µg/mL. The MIC50 (E6SM [21]) was 3 µg/mL, the MIC50 (E6SM [22]) was 4 µg/mL and the MIC50 (E1 SM) was 1 µg/mL (≈ 2.86 µM). The MIC50 (E6SM [23]) was 4 µg/mL, the MIC50 (HeLa [24]) was 0.4 µg/mL and the MIC50 (HeLa [25]) was 0.2 µg/mL. It also gave an MIC50 (HeLa [26]) of 1 µg/mL, an MIC50 (HeLa [27]) of 0.4 µg/mL and an MIC50 (HEp-2) of 150 µg/mL (≈ 430 µM). For the same compound, the MIC50 (HSF (VGS)) was 1 µg/mL (≈ 2.86 µM), the MIC50 (M21) was 4 µg/mL (≈ 11.5 µM) and the MIC50 (Mo) was > 400 µg/mL. The MIC50 (PRK) was 7 µg/mL (≈ 20 µM), the MIC50 [28] was 10 µg/mL (≈ 28.6 µM) and the MIC50 [29] was 10 µg/mL. It also gave an MIC50 [30] of 10 µg/mL, an MIC50 [31] of 10 µg/mL and an MIC50 (T-21 (LR)) of 10 µg/mL (≈ 28.6 µM). For the same compound, the MIC50 (Vero) was > 400 µg/mL, the MIC50 (HeLa [32]) was 0.4 µg/mL (≈ 1.15 µM) and the MIC50 (E6SM [33]) was > 400 µg/mL. For the same compound, the MIC50 (BALB/3T3) was > 400 µg/mL.

Source: ChEMBL document CHEMBL1123468, “Synthesis and antiviral activity of (E)-5-(2-bromovinyl)uracil and (E)-5-(2-bromovinyl)uridine” (1986)
